According to ChEMBL document CHEMBL1255505, “Synthesis of new series of quinoxaline based MAO-inhibitors and docking studies” (Eur J Med Chem, 2010):

Key:
[1] = Inhibition of MAOA by spectrofluorimetry
[2] = target: Amine oxidase [flavin-containing] B (Bos taurus) (UniProt P56560)
[3] = Selectivity index ratio of IC50 for MAOB to IC50 for MAOA
Procedure, shortened: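 Bovine brain mitochondria (6 mg/ml) in 0.25 M phosphate buffer, pH 7.4, with 0.1 mM isoform-specific substrate. Compound in propylene glycol at 0.5 nM–0.1 M; 60 min at 37 °C, perchloric acid stop, fluorimetric read. Six samples in duplicate; ratio of the MAO-B and MAO-A IC50s.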

Amine oxidase [flavin-containing] B (Bos taurus), sequence (P56560 whole entry, looked up): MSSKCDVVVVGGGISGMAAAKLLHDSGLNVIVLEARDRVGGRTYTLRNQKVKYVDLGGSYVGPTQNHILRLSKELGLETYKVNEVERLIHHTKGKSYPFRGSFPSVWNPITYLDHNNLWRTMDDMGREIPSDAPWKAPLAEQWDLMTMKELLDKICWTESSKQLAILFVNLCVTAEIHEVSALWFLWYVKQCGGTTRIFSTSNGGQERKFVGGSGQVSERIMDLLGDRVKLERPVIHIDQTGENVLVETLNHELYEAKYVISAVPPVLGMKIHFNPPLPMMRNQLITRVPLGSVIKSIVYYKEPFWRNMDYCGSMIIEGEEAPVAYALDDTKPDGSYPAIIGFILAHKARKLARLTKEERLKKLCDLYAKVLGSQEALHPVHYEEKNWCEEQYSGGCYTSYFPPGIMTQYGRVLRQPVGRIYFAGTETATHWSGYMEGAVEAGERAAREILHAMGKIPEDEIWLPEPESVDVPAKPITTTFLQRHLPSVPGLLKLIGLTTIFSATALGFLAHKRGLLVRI

## C/C(=N\Nc1nc2ccccc2nc1Cc1ccccc1)c1ccc(N)cc1
[1]
  IC50: 0.0098 µM
[2]
  IC50: 860 µM
[3]
  Ratio IC50: 87700

## C/C(=N\Nc1nc2ccccc2nc1Cc1ccccc1)c1ccc(C)cc1
[1]
  IC50: 0.086 µM
[2]
  IC50: 740 µM
[3]
  Ratio IC50: 8600

## C(=N\Nc1nc2ccccc2nc1Cc1ccccc1)/c1ccccc1
[1]
  IC50: 0.081 µM
[2]
  IC50: 320 µM
[3]
  Ratio IC50: 3950

## C/C(=N\Nc1nc2ccccc2nc1Cc1ccccc1)c1cccs1
[1]
  IC50: 0.064 µM
[2]
  IC50: 850 µM
[3]
  Ratio IC50: 13300

## COc1ccc(-c2nnc3c(C(=O)c4ccccc4)nc4ccccc4n23)cc1OC
[1]
  IC50: 0.0068 µM
[2]
  IC50: 86 µM
[3]
  Ratio IC50: 12600

## C/C(=N\Nc1nc2ccccc2nc1Cc1ccccc1)c1ccc(O)cc1
[1]
  IC50: 0.0028 µM
[2]
  IC50: 8400 µM
[3]
  Ratio IC50: 3e+06

## O=C(c1ccccc1)c1nc2ccccc2n2cnnc12
[1]
  IC50: 0.75 µM
[2]
  IC50: 940 µM
[3]
  Ratio IC50: 1250

## O=C(c1ccccc1)c1nc2ccccc2n2c(-c3ccccc3)nnc12
[1]
  IC50: 0.0027 µM
[2]
  IC50: 240 µM
[3]
  Ratio IC50: 88800

## C/C(=N\Nc1nc2ccccc2nc1Cc1ccccc1)c1ccccn1
[1]
  IC50: 0.091 µM
[2]
  IC50: 980 µM
[3]
  Ratio IC50: 10800

## CN(C)c1ccc(-c2nnc3c(C(=O)c4ccccc4)nc4ccccc4n23)cc1
[1]
  IC50: 0.0027 µM
[2]
  IC50: 7300 µM
[3]
  Ratio IC50: 2.7e+06

## COc1cc(/C(C)=N/Nc2nc3ccccc3nc2Cc2ccccc2)cc(OC)c1OC
[1]
  IC50: 0.029 µM
[2]
  IC50: 260 µM
[3]
  Ratio IC50: 8960

## c1ccc(Cc2nc3ccccc3n3c(-c4ccccc4)nnc23)cc1
[1]
  IC50: 0.082 µM
[2]
  IC50: 980 µM
[3]
  Ratio IC50: 12000

## C/C(=N\Nc1nc2ccccc2nc1Cc1ccccc1)c1ccc([N+](=O)[O-])cc1
[2]
  IC50: 89 µM

## c1ccc(Cc2nc3ccccc3n3cnnc23)cc1
[1]
  IC50: 0.087 µM
[2]
  IC50: 95 µM
[3]
  Ratio IC50: 1090

## C=NNc1nc2ccccc2nc1Cc1ccccc1
[1]
  IC50: 0.086 µM
[2]
  IC50: 950 µM
[3]
  Ratio IC50: 10400

## O=C(c1ccccc1)c1nc2ccccc2n2c(-c3ccc([N+](=O)[O-])cc3)nnc12
[1]
  IC50: 0.022 µM
[2]
  IC50: 230 µM
[3]
  Ratio IC50: 10400

## Oc1ccc(/C=N/Nc2nc3ccccc3nc2Cc2ccccc2)cc1
[1]
  IC50: 0.0034 µM
[2]
  IC50: 7900 µM
[3]
  Ratio IC50: 2.32e+06

## Clc1ccc(/C=N/Nc2nc3ccccc3nc2Cc2ccccc2)cc1
[1]
  IC50: 0.076 µM
[2]
  IC50: 84 µM
[3]
  Ratio IC50: 1100

## Cc1ccsc1/C=N/Nc1nc2ccccc2nc1Cc1ccccc1
[2]
  IC50: 860 µM

## COc1ccc(/C=N/Nc2nc3ccccc3nc2Cc2ccccc2)cc1OC
[1]
  IC50: 0.056 µM
[2]
  IC50: 460 µM
[3]
  Ratio IC50: 8210

## O=C(c1ccccc1)c1nc2ccccc2n2c(-c3ccccc3Cl)nnc12
[1]
  IC50: 0.088 µM
[2]
  IC50: 380 µM
[3]
  Ratio IC50: 4310

## CN(C)c1ccc(/C=N/Nc2nc3ccccc3nc2Cc2ccccc2)cc1
[1]
  IC50: 0.083 µM
[2]
  IC50: 880 µM
[3]
  Ratio IC50: 10600

## CN(C)c1ccc(-c2nnc3c(C(=O)c4ccccc4)nc4ccccc4n23)cc1Br
[2]
  IC50: 73 µM

## COc1ccc(/C=N/Nc2nc3ccccc3nc2Cc2ccccc2)cc1
[2]
  IC50: 79 µM

## COc1ccc(/C(C)=N/Nc2nc3ccccc3nc2Cc2ccccc2)cc1
[1]
  IC50: 0.089 µM
[2]
  IC50: 280 µM
[3]
  Ratio IC50: 3140

## COc1ccccc1/C=N/Nc1nc2ccccc2nc1Cc1ccccc1
[1]
  IC50: 0.083 µM
[2]
  IC50: 790 µM
[3]
  Ratio IC50: 9510

## COc1ccc(-c2nnc3c(C(=O)c4ccccc4)nc4ccccc4n23)cc1
[2]
  IC50: 85 µM

## Clc1ccccc1/C=N/Nc1nc2ccccc2nc1Cc1ccccc1
[1]
  IC50: 0.0058 µM
[2]
  IC50: 87 µM
[3]
  Ratio IC50: 15000

## Clc1ccccc1-c1nnc2c(Cc3ccccc3)nc3ccccc3n12
[1]
  IC50: 0.0061 µM
[2]
  IC50: 72 µM
[3]
  Ratio IC50: 11800

## C/C(=N\Nc1nc2ccccc2nc1Cc1ccccc1)c1ccccc1
[1]
  IC50: 0.079 µM
[2]
  IC50: 980 µM
[3]
  Ratio IC50: 12400

## C(=N\Nc1nc2ccccc2nc1Cc1ccccc1)/c1ccc2c(c1)OCO2
[2]
  IC50: 87 µM
